Data taken from PMC4086711 (European journal of pain (London, England), 2011).
Counter-ions that a name gives are not always drawn.

Assays:
KOR = assay: Ca2+ mobilization; type: cell-based; settings: agonist; HEK-293 with chimeric G-protein delta6-Gqi4-myr
Procedure, shortened: (§1)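 HEK-293 cells stably expressing the receptor, grown in DMEM with 10% FCS at 37 °C in 7% CO2, were transiently transfected with Δ6-Gqi4-myr (100 ng per 60,000 cells). After one day, cells were loaded with Ca2+ dye for 60 min and stimulated with increasing ligand concentrations to give dose–response curves and EC50. Each experiment was run at least three times in triplicate; values are means ± SEM.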

MOR = assay: Ca2+ mobilization; type: cell-based; settings: agonist; HEK-293 with chimeric G-protein delta6-Gqi4-myr
Procedure, shortened: as §1

In the case of `COC(=O)N1CCN(C(=O)Cc2ccc(Cl)c(Cl)c2)C(CN2CCCC2)C1` (centres unmarked) [GR89, 696, 4-[(3,4-Dichlorophenyl)acetyl]-3-(1-pyrrolidinylmethyl)-1-piperazine-carboxylic acid methyl ester fumarate], the “pEC50 (M) / KOR” value (KOR) is reported as 10.1 ± 0.2 pEC50 (M) and the “pEC50 (M) / MOR” value (MOR) is reported as 7.2 ± 0.2 pEC50 (M).
